Test results taken from ChEMBL document CHEMBL5150073, “Photocaged DNA-Binding Photosensitizer Enables Photocontrol of Nuclear Entry for Dual-Targeted Photodynamic Therapy” (J Med Chem, 2022).
Activity calls are given as the source filed them. The rule behind the calls is not given here.

Tests used:
[1] = Aqueous stability of the compound in PBS at pH 7.4 assessed as hydrolysis of carbamate to release 3-bromo-2-(4-carbamimidoylphenyl)-1H-indole-6-carboxamidine at 0.8 uM incubated for 3 hrs by fluorescence based analysis; assay type: physicochemical; conditions: buffer, pH 7.4, 3 h
MCF7 [2] = assay: Induction of ROS production in human MCF7 cells assessed as increase in green fluorescence signal at 3 uM irradiated with 480 nm 2.3 J/cm^2 light for 15 mins with 16 J 780 nm 2P laser light for 10 seconds by DCFH2-DA probe based analysis; assay type: functional, cell-based
In short: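 MCF7 cells given compound at 3 μM and DCFH2DA (10 μM). Uncaged by 480 nm illumination (15 min, 2.3 J cm⁻²). DCF fluorescence imaged before and after 780 nm two-photon laser exposure (10 s, 16 J).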

[3] = (§1) Stability of compound in human HeLa cells assessed as esterase-mediated 3-bromo-2-(4-carbamimidoylphenyl)-1H-indole-6-carboxamidine release by measuring cyan fluorescence at 2 uM incubated for 1 hr followed by compound washout and further incubated for 1 hr on heated microscopic stage by DAPI filter based fluorescence analysis; assay type: ADME, cell-based
In short: (§2)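 Cells incubated with compound (2 μM) for 1 h, washed once with PBS, then kept a further 1 h in the dark on a heated microscope stage. Nuclear cyan fluorescence imaged with the DAPI filter set at 0 h and 2 h time points.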

MCF7 [4] = assay: Photorelease activity in human MCF7 cells assessed as 3-bromo-2-(4-carbamimidoylphenyl)-1H-indole-6-carboxamidine release by measuring bright cyan fluorescence in nucleus at 3 uM incubated for 1 hr followed by illumination with 1.6 J/cm^2 for 10 mins by DAPI filter based analysis; assay type: ADME, cell-based; conditions: mcf7, 1.167 h, time 70 min
In short: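 MCF7 cells given compound (3 μM) for 1 h, washed once with PBS, imaged. DAPI filter set (ex 350–405, em 415–470 nm) used for Br-DAPI cyan signal; EGFP filter set (ex 450–495, em 500–550 nm) used for WinterGreen green signal. Cells imaged dark, then after 480 nm illumination (10 min, 1.6 J cm⁻²).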

[5] = as §1, with “MCF7” for “HeLa”; assay type: ADME, cell-based; conditions: mcf7, 1 h; in short: as §2
MCF7 [6] = assay: Induction of ROS production in human MCF7 cells at 2 uM incubated for 1 hr in dark followed by irradiation with 480 nm 2.3 J/cm^2 light for 15 mins with 8 J/cm^2 UV irradiation for 5 mins by DCFH2-DA probe based analysis; assay type: functional, cell-based; conditions: time 80.0 min
In short: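 MCF7 cells incubated with compound (2 μM) 1 h in the dark, washed, loaded with 10 μM DCFH2DA for 30 min, washed. DCF green fluorescence imaged after 480 nm illumination (15 min, 2.3 J cm⁻²), then after added 365 nm UV (5 min, 8.0 J cm⁻²). Mean fluorescence intensity quantified.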

DNA [7] = assay: Induction of DNA (unknown origin) damage in PBS at pH 7.4 assessed as double strand breaks by measuring production of small DNA fragments at 10 uM irradiated with 480 nm 2.3 J/cm^2 light for 15 mins with 8 J/cm^2 UV irradiation for 5 mins by ethidium bromide staining based agarose gel electrophoresis; assay type: nucleic-acid assay; conditions: time 20.0 min
In short: (§3)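 Plasmid dsDNA (70 ng pCMV-PARP1-3xFlag-WT, 7146 bp) in PBS pH 7.4 with compound at 10 μM. Illumination: 480 nm for 15 min (2.3 J cm⁻²), then UV 365 nm lamp for 5 min (8.0 J cm⁻²). Samples denatured, run on 1% agarose gel with ethidium bromide. n = 2.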

DNA [8] = assay: Induction of DNA (unknown origin) damage in PBS at pH 7.4 assessed as double strand breaks by measuring elimination of intact DNA at 10 uM irradiated with 480 nm 2.3 J/cm^2 light for 15 mins with 8 J/cm^2 UV irradiation for 5 mins by ethidium bromide staining based agarose gel electrophoresis; assay type: nucleic-acid assay; conditions: time 20.0 min; in short: as §3
[9] = Induction of ROS production in PBS at pH 7.4 at 1 uM irradiated with 480 nm 2.3 J/cm^2 light for 15 mins with 2-photon irradiation by DCFH2-DA probe based analysis; assay type: functional
[10] = Photorelease ability in PBS at pH 7.4 assessed as 3-bromo-2-(4-carbamimidoylphenyl)-1H-indole-6-carboxamidine release by measuring change in emission spectra at 1 uM incubated in presence of CT-DNA and irradiated with 3.1 J/cm^2 mercury lamp light for 20 mins; assay type: functional
[11] = Photorelease activity in PBS at pH 7.4 assessed as 3-bromo-2-(4-carbamimidoylphenyl)-1H-indole-6-carboxamidine release by measuring increase in fluorescence intensity at 50 uM in presence of CT-DNA incubated for 3 hrs under dark condition by RP-HPLC analysis; assay type: functional
In short: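 Samples at 50 μM in PBS pH 7.4 were either kept 3 h at 37 °C in the dark or illuminated 20 min at 480 nm (450–495 nm filter, 3.1 J cm⁻²). Analysed by RP-HPLC on a C18 analytical column with absorbance at 345 nm; retention times recorded. n = 2 independent samples.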

[12] = Drug uptake in human MCF7 cells cultured as […] spheroids assessed as increase in green fluorescence in nuclear background at 10 uM incubated overnight under dark condition by DAPI filter based fluorescence analysis; assay type: ADME, cell-based; conditions: mcf7, 10 µM
MCF7 [13] = assay: (§4) Photocytotoxicity against human MCF7 cells cultured as […] spheroids assessed as cell death by measuring increase in green fluorescence at 10 uM incubated for 1 hr followed by washout and irradiation with 480 nm 2.3 J/cm^2 light for 15 mins with 8 J/cm^2 UV irradiation for 5 mins and incubated overnight by cell viability imaging kit based assay; assay type: functional
In short: (§5)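 MCF7 spheroids (~300 μm) grown in ultralow-attachment plates. Compound added to medium at 10 μM final for 1 h, then illuminated: 480 nm (15 min, 2.3 J cm⁻²), 480 nm plus UV (5 min, 8.0 J cm⁻²), or UV only. After overnight incubation, stained with a live/dead imaging kit; dead-cell green mean intensity and spheroid diameter assessed.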

MCF7 [14] = assay: as §4, with “fold reduction” for “cell death by measuring increase”, “diameter of tumor spheroid size” for “green fluorescence”; assay type: functional; in short: as §5
MCF7 [15] = assay: Photocytotoxicity against human MCF7 cells assessed as reduction in cell viability incubated for 1 hr followed by washout and irradiation with 480 nm 2.3 J/cm^2 light for 15 mins and measured after 24 hrs by MTT assay; assay type: functional; conditions: MCF7, light or radiation study
In short: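 Cells (MCF7, A549, HeLa) incubated 1 h with compound (BB probes 0–32 μM, Br-DAPI 0–64 μM) and washed once. Light arms: 480 nm (15 min, 2.3 J cm⁻²) with or without UV (5 min, 8.0 J cm⁻²), or UV only; dark controls unilluminated. Cells kept overnight in growth medium, then MTT read 24 h post-treatment. CC50 taken relative to untreated cells. n = 3.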

MCF7 [16] = assay: Photocytotoxicity against human MCF7 cells assessed as cell death by measuring increase in green fluorescence at 4 uM incubated for 1 hr followed by washout and irradiated with 480 nm 2.3 J/cm^2 light for 15 mins with 48 J 780 nm 2P laser light for 30 seconds by cell viability imaging kit based assay; assay type: functional
In short: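 MCF7 cells given compound at 4 μM. Illuminated with 480 nm light (15 min, 2.3 J cm⁻²) plus 780 nm two-photon laser (30 s, 48 J). Stained 2 h later with a live/dead imaging kit: green dead-cell stain (EGFP filter), blue total-cell stain (DAPI filter). n = 3.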

Calf thymus DNA = assay: Binding affinity to calf thymus DNA assessed as red shift in absorbance spectra at 20 uM by fluorescence based analysis; assay type: nucleic-acid assay; conditions: Bos taurus

- Stability [1]: Stable
- Stability [3]: Stable
- Drug metabolism (MCF7 [4]): Metabolite_Detected
- Stability [5]: Stable
- Drug uptake [12]: Active
- Activity (Calf thymus DNA): Active
SMILES: CC1=CC(C)=[N+]2C1=C(COC(=O)/N=C(\N)c1ccc3c(Br)c(-c4ccc(C(=N)N)cc4)[nH]c3c1)c1c(C)cc(C)n1[B-]2(C)C
- Activity (MCF7 [2]): Active
- Activity (MCF7 [6]): Active
- Activity (DNA [7]): Active
- Activity (DNA [8]): Active
- Activity [9]: Active
- Drug metabolism [10]: Metabolite detected
- Drug metabolism [11]: Metabolite not detected
- Activity (MCF7 [13]): Active
- fold change (FC) (MCF7 [14]): 5
- CC50 (MCF7 [15]): 4 µM
- Activity (MCF7 [16]): Active
